Laboratory results published in ChEMBL document CHEMBL4619808, “Tailoring the Physicochemical Properties of Antimicrobial Peptides onto a Thiazole-Based γ-Peptide Foldamer” (J Med Chem, 2020).
≈ marks a conversion by molar mass, not a printed value.

How the values were obtained:
Escherichia coli [1] = assay: Antimicrobial activity against Escherichia coli ATCC 8739 assessed as inhibition of microbial growth incubated for 24 hrs; type: functional; conditions: ATCC 8739, 24 h
Summary of the method: (§1)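 Broth microdilution. Strains grown overnight on TSA at 37°C, suspended to 10⁸ CFU/mL in Tryptone-Sel, then diluted to 10⁶ CFU/mL in double-strength Mueller-Hinton broth. Two-fold serial dilutions in sterile water (pH 7.4–7.7) mixed 1:1 with inoculum. Incubation 24 h at 37°C. MIC is the lowest concentration inhibiting growth. Duplicate wells, three independent experiments.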

Staphylococcus aureus [2] = assay: Microbicidal activity against Staphylococcus aureus ATCC 6538 assessed as inhibition of colony growth incubated for 24 hrs followed by replating and further incubated for 24 hrs; type: functional; conditions: ATCC 6538, 24 h
[3] = Hemolytic activity in human RBC assessed as induction of hemolysis incubated for 1 hr; type: cell-based, Erythrocyte; conditions: red blood cells (erythrocytes), read-out: HD50
Summary of the method: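 Human RBCs washed in PBS and used at 5% packed cell volume, mixed 1:1 with two-fold serial dilutions in PBS (pH 7.4–7.7). Incubation 1 h at 37°C, then centrifugation at 1500g for 10 min at 5°C. Supernatant absorbance read at 490 nm against PBS (0%) and 1% SDS/Tris (100%) controls. HC50 from three independent experiments, double duplicate.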

Pseudomonas aeruginosa [4] = assay: Antimicrobial activity against Pseudomonas aeruginosa ATCC 9027 assessed as inhibition of microbial growth incubated for 24 hrs; type: functional; conditions: ATCC 9027, 24 h; summary of the method: as §1
Escherichia coli [5] = assay: Microbicidal activity against Escherichia coli ATCC 8739 assessed as inhibition of colony growth incubated for 24 hrs followed by replating and further incubated for 24 hrs; type: functional; conditions: ATCC 8739, 24 h
Candida albicans [6] = assay: Antimicrobial activity against Candida albicans ATCC 10231 assessed as inhibition of microbial growth incubated for 48 hrs; type: functional; conditions: ATCC 10231, 48 h
Summary of the method: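 C. albicans grown 48 h on Sabouraud at 20–25°C, suspended to 10⁸ CFU/mL, then diluted to 10⁶ CFU/mL in double-strength Mueller-Hinton broth. Two-fold serial dilutions in water (pH 7.4–7.7) mixed 1:1 with inoculum. Incubation 48 h at 25°C. MIC is the lowest concentration inhibiting growth. Duplicate wells, three independent experiments.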

Bacillus subtilis [7] = assay: Microbicidal activity against Bacillus subtilis ATCC 6633 assessed as inhibition of colony growth incubated for 24 hrs followed by replating and further incubated for 24 hrs; type: functional; conditions: ATCC 6633, 24 h
Enterococcus faecalis [8] = assay: Antimicrobial activity against Enterococcus faecalis ATCC 29121 assessed as inhibition of microbial growth incubated for 24 hrs; type: functional; conditions: ATCC 29121, 24 h; summary of the method: as §1
Staphylococcus aureus [9] = assay: Antimicrobial activity against Staphylococcus aureus ATCC 6538 assessed as inhibition of microbial growth incubated for 24 hrs; type: functional; conditions: ATCC 6538, 24 h; summary of the method: as §1
Pseudomonas aeruginosa [10] = assay: Microbicidal activity against Pseudomonas aeruginosa ATCC 9027 assessed as inhibition of colony growth incubated for 24 hrs followed by replating and further incubated for 24 hrs; type: functional; conditions: ATCC 9027, 24 h
Bacillus subtilis [11] = assay: Antimicrobial activity against Bacillus subtilis ATCC 6633 assessed as inhibition of microbial growth incubated for 24 hrs; type: functional; conditions: ATCC 6633, 24 h; summary of the method: as §1
Candida albicans [12] = assay: Microbicidal activity against Candida albicans ATCC 10231 assessed as inhibition of colony growth incubated for 48 hrs followed by replating and further incubated for 48 hrs; type: functional; conditions: ATCC 10231, 48 h
Enterococcus faecalis [13] = assay: Microbicidal activity against Enterococcus faecalis ATCC 29121 assessed as inhibition of colony growth incubated for 24 hrs followed by replating and further incubated for 24 hrs; type: functional; conditions: ATCC 29121, 24 h
Escherichia coli [14] = assay: Antimicrobial activity against Escherichia coli ATCC 8739 assessed as inhibition of microbial growth measured after 8 passes in presence of sublethal compound concentration concentrations; type: functional

Structure (SMILES)	MIC (Escherichia coli [1])	MBC (Staphylococcus aureus [2]) [µM]	HC50 at 1 h [3] [µM]	MIC (Pseudomonas aeruginosa [4]) [µM]	MBC (Escherichia coli [5]) [µM]	MIC (Candida albicans [6]) [µM]	MBC (Bacillus subtilis [7]) [µM]	MIC (Enterococcus faecalis [8]) [µM]	MIC (Staphylococcus aureus [9]) [µM]	MBC (Pseudomonas aeruginosa [10]) [µM]	MIC (Bacillus subtilis [11]) [µM]	MBC (Candida albicans [12]) [µM]	MBC (Enterococcus faecalis [13]) [µM]	MIC (Escherichia coli [14]) [µg/mL]
CC(=O)N[C@@H](CCCNC(=N)N)c1nc(C)sc1C(=O)N[C@@H](C)c1nc(CCCNC(=N)N)sc1C(=O)N[C@@H](C)c1nc(C)sc1C(=O)N[C@@H](CCCNC(=N)N)c1nc(C)sc1C(=O)N[C@@H](C)c1nc(CCCNC(=N)N)sc1C(=O)N[C@@H](C)c1nc(C)sc1C(=O)N[C@@H](CCCNC(=N)N)c1nc(C)sc1C(=O)N[C@@H](C)c1nc(CCCNC(=N)N)sc1C(=O)N[C@@H](C)c1nc(C)sc1C(N)=O	0.8 µM	16.5 (≈ 34.4 µg/mL)	> 100	54	0.8 (≈ 1.67 µg/mL)	9.4	0.5 (≈ 1.04 µg/mL)	100	14.6	100 (≈ 208 µg/mL)	0.5	12.5 (≈ 26 µg/mL)	> 100	
CC(=O)N[C@@H](CCCNC(=N)N)c1nc(C)sc1C(=O)N[C@@H](C)c1nc(C)sc1C(=O)N[C@@H](C)c1nc(C)sc1C(=O)N[C@@H](CCCNC(=N)N)c1nc(C)sc1C(=O)N[C@@H](C)c1nc(C)sc1C(=O)N[C@@H](C)c1nc(C)sc1C(=O)N[C@@H](CCCNC(=N)N)c1nc(C)sc1C(=O)N[C@@H](C)c1nc(C)sc1C(=O)N[C@@H](C)c1nc(C)sc1C(=O)N[C@@H](CCCNC(=N)N)c1nc(C)sc1C(=O)N[C@@H](C)c1nc(C)sc1C(=O)N[C@@H](C)c1nc(C)sc1C(N)=O	23 µM	8.3 (≈ 20.1 µg/mL)	46	> 100	30 (≈ 72.5 µg/mL)	25	0.5 (≈ 1.21 µg/mL)	3.1	3.1		0.5	50 (≈ 121 µg/mL)	11.5 (≈ 27.8 µg/mL)	
CC(=O)N[C@@H](CCCCN)c1nc(C)sc1C(=O)N[C@@H](C)c1nc(CCCCN)sc1C(=O)N[C@@H](C)c1nc(C)sc1C(=O)N[C@@H](CCCCN)c1nc(C)sc1C(=O)N[C@@H](C)c1nc(CCCCN)sc1C(=O)N[C@@H](C)c1nc(C)sc1C(=O)N[C@@H](CCCCN)c1nc(C)sc1C(=O)N[C@@H](C)c1nc(CCCCN)sc1C(=O)N[C@@H](C)c1nc(C)sc1C(=O)N[C@@H](CCCCN)c1nc(C)sc1C(=O)N[C@@H](C)c1nc(CCCCN)sc1C(=O)N[C@@H](C)c1nc(C)sc1C(N)=O	1.6 µM	57 (≈ 144 µg/mL)	> 100	3.9	1.6 (≈ 4.06 µg/mL)	3.7	0.5 (≈ 1.27 µg/mL)	> 150	26	5.2 (≈ 13.2 µg/mL)	0.5	3.7 (≈ 9.38 µg/mL)	> 150	
CC(=O)N[C@@H](CCCCN)c1nc(C)sc1C(=O)N[C@@H](C)c1nc(C)sc1C(=O)N[C@@H](C)c1nc(CCCCN)sc1C(=O)N[C@@H](C)c1nc(C)sc1C(=O)N[C@@H](C)c1nc(CCCCN)sc1C(=O)N[C@@H](CCCCN)c1nc(C)sc1C(=O)N[C@@H](C)c1nc(CCCCN)sc1C(=O)N[C@@H](CCCCN)c1nc(C)sc1C(=O)N[C@@H](C)c1nc(C)sc1C(=O)N[C@@H](C)c1nc(C)sc1C(=O)N[C@@H](C)c1nc(CCCCN)sc1C(=O)N[C@@H](CCCCN)c1nc(C)sc1C(N)=O	5.2 µM	> 100	> 100	100	8.3 (≈ 21 µg/mL)	50	0.8 (≈ 2.03 µg/mL)	> 150	100	> 100	0.8	62.5 (≈ 158 µg/mL)	> 150	
CC(=O)N[C@@H](CCCCN)c1nc(C)sc1C(=O)N[C@@H](C)c1nc(CCCCN)sc1C(=O)N[C@@H](C)c1nc(C)sc1C(N)=O	> 150 µM	> 150	> 100	> 150	> 150	> 150	> 150	> 150	> 150	> 150	> 150	> 150	> 150	
CC(=O)N[C@@H](CCCCN)c1nc(C)sc1C(=O)N[C@@H](C)c1nc(CCCCN)sc1C(=O)N[C@@H](C)c1nc(C)sc1C(=O)N[C@@H](CCCCN)c1nc(C)sc1C(=O)N[C@@H](C)c1nc(CCCCN)sc1C(=O)N[C@@H](C)c1nc(C)sc1C(=O)N[C@@H](CCCCN)c1nc(C)sc1C(=O)N[C@@H](C)c1nc(CCCCN)sc1C(=O)N[C@@H](C)c1nc(C)sc1C(N)=O	5.2 µM	> 150	> 100	42	7.3 (≈ 14 µg/mL)	10.4	0.8 (≈ 1.53 µg/mL)	> 150	> 150	83 (≈ 159 µg/mL)	0.8	10.4 (≈ 19.9 µg/mL)	> 150	
CC(=O)N[C@@H](CCCCN)c1nc(C)sc1C(=O)N[C@@H](CC(C)C)c1nc(CCCCN)sc1C(=O)N[C@@H](C)c1nc(CC(C)C)sc1C(=O)N[C@@H](CCCCN)c1nc(C)sc1C(=O)N[C@@H](CC(C)C)c1nc(CCCCN)sc1C(=O)N[C@@H](C)c1nc(CC(C)C)sc1C(=O)N[C@@H](CCCCN)c1nc(C)sc1C(=O)N[C@@H](CC(C)C)c1nc(CCCCN)sc1C(=O)N[C@@H](C)c1nc(CC(C)C)sc1C(=O)N[C@@H](CCCCN)c1nc(C)sc1C(=O)N[C@@H](CC(C)C)c1nc(CCCCN)sc1C(=O)N[C@@H](C)c1nc(CC(C)C)sc1C(N)=O	14.6 µM	25 (≈ 71.8 µg/mL)	> 100	14.6	16.5 (≈ 47.4 µg/mL)	25	6.2 (≈ 17.8 µg/mL)	10.4	16.7	19 (≈ 54.6 µg/mL)	4.2	25 (≈ 71.8 µg/mL)	12.5 (≈ 35.9 µg/mL)	
CC(=O)N[C@@H](CCCCN)c1nc(C)sc1C(=O)N[C@@H](C)c1nc(CCCCN)sc1C(=O)N[C@@H](C)c1nc(C)sc1C(=O)N[C@@H](CCCCN)c1nc(C)sc1C(=O)N[C@@H](C)c1nc(CCCCN)sc1C(=O)N[C@@H](C)c1nc(C)sc1C(N)=O	> 150 µM	> 150	> 100	> 150	> 150	62.5	30 (≈ 38.9 µg/mL)	> 150	> 150	> 150	30	130 (≈ 169 µg/mL)	> 150	
CO/N=C(\C(=O)N[C@@H]1C(=O)N2C(C(=O)O)=C(COC(C)=O)CS[C@H]12)c1csc(N)n1 [CEFOTAXIME]	< 0.05 µg/mL													0.8
CC[C@H](C)[C@H](NC(=O)CN)C(=O)NCC(=O)N[C@@H](C)C(=O)N[C@H](C(=O)N[C@@H](CC(C)C)C(=O)N[C@@H](CCCCN)C(=O)N[C@H](C(=O)N[C@@H](CC(C)C)C(=O)N[C@H](C(=O)N[C@H](C(=O)NCC(=O)N[C@@H](CC(C)C)C(=O)N1CCC[C@H]1C(=O)N[C@@H](C)C(=O)N[C@@H](CC(C)C)C(=O)N[C@H](C(=O)N[C@@H](CO)C(=O)N[C@@H](Cc1c[nH]c2ccccc12)C(=O)N[C@H](C(=O)N[C@@H](CCCCN)C(=O)N[C@@H](CCCNC(=N)N)C(=O)N[C@@H](CCCCN)C(=O)N[C@@H](CCCNC(=N)N)C(=O)N[C@@H](CCC(N)=O)C(=O)N[C@@H](CCC(N)=O)C(N)=O)[C@@H](C)CC)[C@@H](C)CC)[C@@H](C)O)[C@@H](C)O)C(C)C)C(C)C [MELITTIN]		1.2 (≈ 3.42 µg/mL)			4.7 (≈ 13.4 µg/mL)	1.6	1.1 (≈ 3.13 µg/mL)	1.6		3.1 (≈ 8.82 µg/mL)		1.6 (≈ 4.55 µg/mL)	1.6 (≈ 4.55 µg/mL)	
